# Measured values: ChEMBL document CHEMBL1142205 (Antimicrob Agents Chemother, 2007)
# Calls of active or inactive are those of the source. The rule behind the calls is not given here.
# How the values were obtained:
# Plasmodium falciparum [1] = assay: Increase of Plasmodium falciparum 3D7 nuclear DNA damage by real-time PCR analysis; format: functional
# Method in brief: (§1)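 3D7 early trophozoites at 5% parasitemia and 5% hematocrit exposed to drug or DMSO for 6 h at 37°C. Genomic DNA by proteinase K/phenol-chloroform, quantified by dot blot; SYBR green real-time PCR on 1 ng DNA. Lesions derived from CT shift relative to control, control amplification efficiency set at 1.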
# Plasmodium falciparum [2] = assay: Increased intracellular reactive oxygen species in Plasmodium falciparum at 1 uM; format: functional, organism-based
# Method in brief: (§2)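 Parasitized cells preloaded with 50 μM DCFH-DA, 37°C, 30 min, washed, then exposed to drug for 4 h, alone or with mannitol (50 μM) or ascorbic acid plus reduced glutathione (1 mM each). Flow cytometry at ex 485/em 535 nm; ROS taken as mean fluorescence intensity. SD from three experiments.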
# Plasmodium falciparum [3] = assay: Restoration of nuclear GCN5 activity in Plasmodium falciparum at 50 uM in presence of 400 units/ml superoxide dismutase
# Plasmodium falciparum [4] = assay: Restoration of nuclear GCN5 activity in Plasmodium falciparum at 50 uM in presence of 5000 units/ml catalase
# Plasmodium falciparum [5] = assay: Growth inhibition of chloroquine-resistant Plasmodium falciparum 7G8 at 5 uM; format: functional, organism-based
# Method in brief: (§3)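 Sorbitol-synchronised ring-stage parasites were seeded at 0.5% parasitemia and 5% hematocrit in 24-well plates. […] Parasitemia was counted daily for 4 days on Giemsa-stained smears, as means of three replicate samples.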
# Plasmodium falciparum [6] = assay: Restoration of nuclear GCN5 activity in Plasmodium falciparum at 50 uM in presence of 300 uM mannitol
# Plasmodium falciparum [7] = assay: Growth arrest of Plasmodium falciparum at 50 uM; format: functional, organism-based
# Method in brief: (§4)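 Maturation assay: synchronized ring-stage parasites in 24-well plates with 50 μM drug and increasing mannitol concentrations. When control schizonts matured, schizonts per 5,000 red cells counted in each well.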
# Plasmodium falciparum [8] = assay: (§5) Antimalarial activity against chloroquine-susceptible Plasmodium falciparum D10; format: functional, organism-based
# Method in brief: (§6)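 Asexual P. falciparum cultured in human O+ erythrocytes at 37°C under 5% CO2/3% O2 and sorbitol-synchronised. Ring stages were set at 1% parasitemia and 5% hematocrit in low-hypoxanthine medium, in triplicate. […] Uninfected-RBC counts were subtracted and IC50/IC90 taken by linear regression with 95% CI.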
# Plasmodium falciparum [9] = assay: Activity of GCN5 in Plasmodium falciparum assessed as increase in acetylation of H3-K9 and H3-K14 at 20 uM in presence of mannitol
# Method in brief: (§7)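 Unsynchronized 3D7 cultures exposed to 20 μM drug for 4 or 12 h (aliquots treated from 0 or 8 h, all harvested at 12 h), with or without 300 μM mannitol. Histones acid-extracted, equal amounts run on SDS-PAGE and immunoblotted with acetylation site-specific antibodies; anti-H4 as loading control.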
# Plasmodium falciparum [10] = assay: Growth inhibition of chloroquine-susceptible Plasmodium falciparum 3D7 at 5 uM; format: functional, organism-based
# Method in brief: (§8)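 Strain 3D7, sorbitol-synchronized rings, seeded at 0.5% parasitemia, 5% hematocrit in O+ erythrocytes, RPMI/Albumax medium, 37°C, 5% CO2/3% O2. Continuous exposure to 5 or 20 μM (or none); parasitemia counted daily for 4 days on Giemsa smears, three replicates per point.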
# Plasmodium falciparum [11] = assay: Growth inhibition of chloroquine-resistant Plasmodium falciparum 7G8 at 20 uM; format: functional, organism-based; method in brief: as §3
# Plasmodium falciparum [12] = assay: Antimalarial activity against chloroquine-resistant Plasmodium falciparum Dd2; format: functional, organism-based; method in brief: as §6
# Plasmodium falciparum [13] = assay: Increase of Plasmodium falciparum 3D7 mitochondrial DNA damage by real-time PCR analysis; format: functional; method in brief: as §1
# Plasmodium falciparum [14] = assay: Growth restoration of Plasmodium falciparum at 50 uM with 400 uM mannitol; format: functional, organism-based; method in brief: as §4
# Plasmodium falciparum [15] = assay: Growth inhibition of chloroquine-susceptible Plasmodium falciparum 3D7 at 20 uM; format: functional, organism-based; method in brief: as §8
# Plasmodium falciparum [16] = assay: Inhibition of GCN5 in Plasmodium falciparum assessed as hyperacetylation of H3-K9 and H3-K14 at 20 uM after 12 hrs; details: 3D7, in the assay text read “hypoacetylation” for “hyperacetylation”; method in brief: as §7
# Plasmodium falciparum [17] = assay: as §5; format: functional, organism-based; method in brief: as §6; remark: listed apart in the source
# Plasmodium falciparum [18] = assay: Pro-oxidant activity in Plasmodium falciparum as increased ROS; format: functional, organism-based; method in brief: as §2
# Plasmodium falciparum [19] = assay: Increase in intracellular reactive oxygen species in Plasmodium falciparum at 50 uM; format: functional, organism-based; method in brief: as §2
# Plasmodium falciparum [20] = assay: Antimalarial activity against chloroquine-resistant Plasmodium falciparum 7G8; format: functional, organism-based; method in brief: as §6
# Plasmodium falciparum [21] = assay: Inhibition of nuclear GCN5 in Plasmodium falciparum after 8 hrs by liquid HAT assay at 25 to 100 uM
# Plasmodium falciparum [22] = assay: Decreased reactive oxygen species in Plasmodium falciparum with 50 uM mannitol; format: functional, organism-based; method in brief: as §2
# Plasmodium falciparum [23] = assay: Growth restoration of Plasmodium falciparum at 50 uM with 300 uM mannitol; format: functional, organism-based; method in brief: as §4
# Plasmodium falciparum [24] = assay: Increased DNA damage in Plasmodium falciparum after 12 hrs in TUNEL assay; format: functional, organism-based
# Method in brief: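 Ring-stage parasites exposed to 20 or 50 μM for 12 h, with or without 400 μM mannitol. Percoll-purified, fixed on poly-L-lysine slides, TUNEL with fluorescein-dUTP, propidium iodide counterstain. 300 cells scored per treatment for percent labeled; triplicate samples.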
# Plasmodium falciparum [25] = assay: Decreased reactive oxygen species in Plasmodium falciparum with 1 mM ascorbic acid and 1 mM reduced glutathione; format: functional, organism-based; method in brief: as §2
# Plasmodium falciparum [26] = assay: Inhibition of Plasmodium falciparum 3D7 recombinant GCN5 by HAT assay at 100 uM
# Method in brief: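 Recombinant PfGCN5 HAT domain (30 ng) with 1 μg bovine core histones preincubated ± drug in HAT buffer, 30°C, 10 min, then 0.1 μCi [3H]acetyl-CoA for 10 min. Half spotted on P-81 filters, washed at pH 9.2, scintillation counted; half resolved by SDS-PAGE/fluorography. DMSO solvent control; triplicates.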
smiles,measurement,setting,value
COc1cc(/C=C/C(=O)CC(=O)/C=C/c2ccc(O)c(OC)c2)ccc1O [CURCUMIN],Activity,Plasmodium falciparum [1],Active
same,Activity,Plasmodium falciparum [2],Active
same,Activity,Plasmodium falciparum [3],Active
same,Activity,Plasmodium falciparum [4],Active
same,Activity,Plasmodium falciparum [5],Active
same,Activity,Plasmodium falciparum [6],Active
same,Activity,Plasmodium falciparum [7],Active
same,IC50,Plasmodium falciparum [8],22.9 µM
same,IC90,Plasmodium falciparum [8],41.3 µM
same,Activity,Plasmodium falciparum [9],Active
same,Activity,Plasmodium falciparum [10],Active
same,Activity,Plasmodium falciparum [11],Active
same,IC50,Plasmodium falciparum [12],27.4 µM
same,IC90,Plasmodium falciparum [12],49.4 µM
same,Activity,Plasmodium falciparum [13],Active
same,Activity,Plasmodium falciparum [14],Active
same,Activity,Plasmodium falciparum [15],Active
same,Activity,Plasmodium falciparum [16],Active
same,IC50,Plasmodium falciparum [17],22.9 µM
same,IC90,Plasmodium falciparum [17],41.3 µM
same,Activity,Plasmodium falciparum [18],Dose-dependent effect
same,Activity,Plasmodium falciparum [19],Active
same,IC50,Plasmodium falciparum [20],29.6 µM
same,IC90,Plasmodium falciparum [20],53.3 µM
same,Activity,Plasmodium falciparum [21],Active
same,Activity,Plasmodium falciparum [22],Active
same,Activity,Plasmodium falciparum [23],Active
same,Activity,Plasmodium falciparum [24],Active
same,Activity,Plasmodium falciparum [25],Active
same,inhibition,Plasmodium falciparum [26],95%
